Assay [1] relates to Lewis lung carcinoma. In words: Antitumor activity against mouse LL2 cells transfected with Ad-BMK1 allografted in C57Bl/6 mouse assessed as reduction tumor growth at 50 mg/kg, ip administered on day 7 post implantation measured after 17 days. Conditions: time 10.0 day. Type of assay: functional, organism-based. In short, it runs like this: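 LL/2 cells (1×10^6) were injected s.c. into C57Bl/6 mice; 6 per group. Ad-EV or Ad-BMK1(AEF) was given intratumorally on days 7, 11, 15 and 19. Drug was dosed at 50 mg/kg i.p. twice daily from day 8 to day 20; control groups received carrier solution.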

Assay [2] can be described thus: Inhibition of MSK1/2 in human HeLa cells lysate at 50 uM pre incubated for 15 mins followed by ADP acyl phosphate probe addition and measured after 10 mins by LC-MS/MS analysis relative to control. Conditions: 25 min, condition cancer.
Assay [3] in a line: Inhibition of NEK6/7 in human HeLa cells lysate at 10 uM pre incubated for 15 mins followed by ADP acyl phosphate probe addition and measured after 10 mins by LC-MS/MS analysis relative to control. Conditions: 25 min, condition cancer.
Assay [4] deals with T1, Serine/threonine-protein kinase A-Raf (Homo sapiens) (UniProt P10398).
T1 sequence (whole entry): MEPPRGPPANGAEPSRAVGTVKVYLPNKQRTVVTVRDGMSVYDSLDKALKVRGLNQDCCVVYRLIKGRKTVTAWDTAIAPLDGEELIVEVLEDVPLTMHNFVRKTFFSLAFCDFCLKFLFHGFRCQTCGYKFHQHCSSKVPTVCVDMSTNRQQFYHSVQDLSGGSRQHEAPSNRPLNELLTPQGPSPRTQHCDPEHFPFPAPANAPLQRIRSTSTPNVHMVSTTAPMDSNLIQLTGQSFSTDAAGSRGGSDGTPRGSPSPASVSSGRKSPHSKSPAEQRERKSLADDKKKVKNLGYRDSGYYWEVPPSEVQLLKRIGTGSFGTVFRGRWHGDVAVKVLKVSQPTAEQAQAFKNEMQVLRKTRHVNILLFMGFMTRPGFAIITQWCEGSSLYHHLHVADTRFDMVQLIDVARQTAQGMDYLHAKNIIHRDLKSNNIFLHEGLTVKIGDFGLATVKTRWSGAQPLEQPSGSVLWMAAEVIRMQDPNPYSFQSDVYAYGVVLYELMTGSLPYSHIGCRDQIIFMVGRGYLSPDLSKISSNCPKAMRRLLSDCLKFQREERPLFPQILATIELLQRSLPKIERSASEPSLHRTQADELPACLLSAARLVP
In words: Inhibition of ARAF in human HeLa cells lysate at 50 uM pre incubated for 15 mins followed by ATP acyl phosphate probe addition and measured after 10 mins by LC-MS/MS analysis relative to control. Type of assay: subcellular. Conditions: time 25.0 min. In short, it runs like this:
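KiNativ-type profiling in HeLa lysate (5 mg/mL total protein). Lysate preincubated 15 min with inhibitor at 50, 10, 2, 0.8 or 0 μM, then ATP or ADP acylphosphate probe added (5 μM final) for 10 min. Reaction stopped with urea and analysed by targeted MS, using up to four fragment ions per kinase peptide-probe conjugate. % inhibition calculated against untreated lysate. Duplicate reactions.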

The target in assay [5] is eIF-2-alpha kinase GCN2 (Homo sapiens, UniProt Q9P2K8). In words: Inhibition of GCN2 in human HeLa cells lysate at 50 uM pre incubated for 15 mins followed by ATP acyl phosphate probe addition and measured after 10 mins by LC-MS/MS analysis relative to control. Type of assay: subcellular. Conditions: time 25.0 min.
eIF-2-alpha kinase GCN2, sequence (Q9P2K8 whole entry): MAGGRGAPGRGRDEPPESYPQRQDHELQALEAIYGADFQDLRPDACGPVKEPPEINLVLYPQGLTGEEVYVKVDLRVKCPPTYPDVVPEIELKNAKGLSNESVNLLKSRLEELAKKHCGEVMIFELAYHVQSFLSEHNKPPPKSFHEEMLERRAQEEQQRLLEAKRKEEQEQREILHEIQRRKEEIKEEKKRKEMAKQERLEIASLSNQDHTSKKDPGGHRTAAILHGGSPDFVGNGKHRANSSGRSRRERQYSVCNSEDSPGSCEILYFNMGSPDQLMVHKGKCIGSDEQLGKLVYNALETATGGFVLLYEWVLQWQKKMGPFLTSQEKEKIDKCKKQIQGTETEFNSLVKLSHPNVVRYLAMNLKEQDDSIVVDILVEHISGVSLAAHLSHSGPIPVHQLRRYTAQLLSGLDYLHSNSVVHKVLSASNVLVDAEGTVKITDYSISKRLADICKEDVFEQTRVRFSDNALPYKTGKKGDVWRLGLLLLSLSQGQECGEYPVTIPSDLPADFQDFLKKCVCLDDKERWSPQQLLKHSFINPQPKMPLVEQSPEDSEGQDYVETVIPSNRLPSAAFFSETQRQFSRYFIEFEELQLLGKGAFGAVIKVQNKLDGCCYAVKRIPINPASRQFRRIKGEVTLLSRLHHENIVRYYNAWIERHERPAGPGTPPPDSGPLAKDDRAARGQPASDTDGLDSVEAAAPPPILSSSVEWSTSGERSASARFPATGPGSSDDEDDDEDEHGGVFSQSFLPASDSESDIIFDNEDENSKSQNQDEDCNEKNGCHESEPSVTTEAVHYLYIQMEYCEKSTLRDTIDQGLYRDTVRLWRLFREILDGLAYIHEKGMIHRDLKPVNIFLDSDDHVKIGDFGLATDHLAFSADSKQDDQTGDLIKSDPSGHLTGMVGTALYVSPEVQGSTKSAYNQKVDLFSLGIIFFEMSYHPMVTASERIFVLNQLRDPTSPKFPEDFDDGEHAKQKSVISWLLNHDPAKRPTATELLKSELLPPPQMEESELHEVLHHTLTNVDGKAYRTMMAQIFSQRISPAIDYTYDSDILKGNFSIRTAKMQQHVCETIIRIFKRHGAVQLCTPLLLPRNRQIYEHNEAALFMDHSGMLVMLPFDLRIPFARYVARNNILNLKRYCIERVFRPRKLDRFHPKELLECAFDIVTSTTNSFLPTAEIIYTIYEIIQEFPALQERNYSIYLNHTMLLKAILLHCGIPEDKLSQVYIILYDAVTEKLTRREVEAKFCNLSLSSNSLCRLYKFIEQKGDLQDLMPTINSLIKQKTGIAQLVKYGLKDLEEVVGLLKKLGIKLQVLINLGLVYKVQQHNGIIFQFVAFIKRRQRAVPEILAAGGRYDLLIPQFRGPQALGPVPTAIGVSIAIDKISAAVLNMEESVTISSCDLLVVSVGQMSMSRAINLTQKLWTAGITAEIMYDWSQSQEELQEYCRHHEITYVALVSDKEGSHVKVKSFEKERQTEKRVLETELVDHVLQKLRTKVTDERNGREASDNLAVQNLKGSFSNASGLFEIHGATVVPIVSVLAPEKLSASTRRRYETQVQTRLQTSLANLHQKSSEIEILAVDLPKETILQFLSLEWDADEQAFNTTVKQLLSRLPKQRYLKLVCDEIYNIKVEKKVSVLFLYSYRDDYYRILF
Assay [6] deals with Cyclin-dependent kinase 9 (Homo sapiens, UniProt P50750). In words: Inhibition of CDK9 in human HeLa cells lysate at 10 uM pre incubated for 15 mins followed by ATP acyl phosphate probe addition and measured after 10 mins by LC-MS/MS analysis relative to control. Conditions: time 25.0 min. The class given is subcellular. In outline:
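KiNativ profiling in HeLa lysate (5 mg/mL total protein). Lysate incubated 15 min with inhibitor at 50, 10, 2, 0.8 or 0 μM. ATP or ADP acylphosphate probe then added (5 μM final) and reacted 10 min. Reaction stopped with urea and analysed by targeted MS, using up to four fragment ions per kinase peptide-probe conjugate. % inhibition taken against untreated lysate. Run in duplicate.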

The target of assay [7] is T2, Serine/threonine-protein kinase tousled-like 1 (Homo sapiens) (UniProt Q9UKI8).
T2 sequence (whole entry): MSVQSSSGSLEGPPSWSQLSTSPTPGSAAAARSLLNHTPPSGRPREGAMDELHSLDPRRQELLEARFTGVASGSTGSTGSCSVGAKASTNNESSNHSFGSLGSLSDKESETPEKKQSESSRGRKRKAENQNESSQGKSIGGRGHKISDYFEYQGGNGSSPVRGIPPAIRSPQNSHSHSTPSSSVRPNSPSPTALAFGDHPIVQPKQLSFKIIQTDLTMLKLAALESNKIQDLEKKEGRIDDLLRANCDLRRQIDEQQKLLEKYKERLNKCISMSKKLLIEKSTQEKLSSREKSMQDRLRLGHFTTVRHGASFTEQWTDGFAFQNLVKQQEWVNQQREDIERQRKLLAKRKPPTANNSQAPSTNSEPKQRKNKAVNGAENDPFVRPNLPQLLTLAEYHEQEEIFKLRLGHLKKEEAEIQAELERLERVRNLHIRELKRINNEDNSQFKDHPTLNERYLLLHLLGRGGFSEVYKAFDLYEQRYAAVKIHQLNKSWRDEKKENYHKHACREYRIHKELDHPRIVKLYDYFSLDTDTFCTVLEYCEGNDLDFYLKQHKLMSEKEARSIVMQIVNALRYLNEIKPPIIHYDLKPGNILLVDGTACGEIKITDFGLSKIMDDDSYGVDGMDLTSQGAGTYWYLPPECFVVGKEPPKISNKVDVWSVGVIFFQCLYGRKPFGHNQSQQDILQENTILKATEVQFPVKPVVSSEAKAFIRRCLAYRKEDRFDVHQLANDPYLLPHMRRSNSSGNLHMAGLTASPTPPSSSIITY
In words: Inhibition of TLK1 in human HeLa cells lysate at 10 uM pre incubated for 15 mins followed by ADP acyl phosphate probe addition and measured after 10 mins by LC-MS/MS analysis relative to control. The class given is subcellular. Conditions: time 25.0 min.

Assay [8] has as its target T3, Dual specificity mitogen-activated protein kinase kinase 6 (Homo sapiens) (UniProt P52564).
T3 sequence (whole entry): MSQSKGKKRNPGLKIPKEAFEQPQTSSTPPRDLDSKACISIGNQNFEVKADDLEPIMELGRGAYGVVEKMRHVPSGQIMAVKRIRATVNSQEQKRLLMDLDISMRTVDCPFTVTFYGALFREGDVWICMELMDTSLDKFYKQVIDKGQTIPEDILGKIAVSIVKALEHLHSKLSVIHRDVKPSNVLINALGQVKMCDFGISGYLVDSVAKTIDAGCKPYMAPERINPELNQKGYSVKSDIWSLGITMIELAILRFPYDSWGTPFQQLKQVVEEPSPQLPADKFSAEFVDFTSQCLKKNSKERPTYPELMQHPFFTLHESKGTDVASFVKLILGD
In words: Inhibition of MAP2K6 in human HeLa cells lysate at 2 uM pre incubated for 15 mins followed by ATP acyl phosphate probe addition and measured after 10 mins by LC-MS/MS analysis relative to control. The class given is subcellular. Conditions: time 25.0 min.

The target in assay [9] is Serine/threonine-protein kinase Chk2 (Homo sapiens, UniProt O96017). Put plainly: Inhibition of CHK2 in human HeLa cells lysate at 50 uM pre incubated for 15 mins followed by ADP acyl phosphate probe addition and measured after 10 mins by LC-MS/MS analysis relative to control. The class given is subcellular. Conditions: time 25.0 min.
Serine/threonine-protein kinase Chk2, sequence (O96017 whole entry): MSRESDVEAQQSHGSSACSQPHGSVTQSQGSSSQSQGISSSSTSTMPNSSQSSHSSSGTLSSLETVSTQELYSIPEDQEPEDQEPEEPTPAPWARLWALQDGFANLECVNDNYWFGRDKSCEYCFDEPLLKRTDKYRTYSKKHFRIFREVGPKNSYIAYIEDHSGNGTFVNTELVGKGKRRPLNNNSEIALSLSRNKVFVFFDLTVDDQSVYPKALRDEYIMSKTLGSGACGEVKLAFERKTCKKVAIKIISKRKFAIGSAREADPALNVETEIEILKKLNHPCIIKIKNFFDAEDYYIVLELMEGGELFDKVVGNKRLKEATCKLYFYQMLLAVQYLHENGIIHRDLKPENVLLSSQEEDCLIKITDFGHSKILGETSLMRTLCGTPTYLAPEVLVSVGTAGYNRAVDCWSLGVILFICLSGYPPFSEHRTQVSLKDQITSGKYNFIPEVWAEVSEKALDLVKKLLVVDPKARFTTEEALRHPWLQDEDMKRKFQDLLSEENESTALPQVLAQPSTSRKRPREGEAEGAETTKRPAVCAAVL

Activity calls are given as the source filed them. The rule behind the calls is not given here.

Cyclin-dependent kinase 9, sequence (P50750 whole entry, the tested form may be a part): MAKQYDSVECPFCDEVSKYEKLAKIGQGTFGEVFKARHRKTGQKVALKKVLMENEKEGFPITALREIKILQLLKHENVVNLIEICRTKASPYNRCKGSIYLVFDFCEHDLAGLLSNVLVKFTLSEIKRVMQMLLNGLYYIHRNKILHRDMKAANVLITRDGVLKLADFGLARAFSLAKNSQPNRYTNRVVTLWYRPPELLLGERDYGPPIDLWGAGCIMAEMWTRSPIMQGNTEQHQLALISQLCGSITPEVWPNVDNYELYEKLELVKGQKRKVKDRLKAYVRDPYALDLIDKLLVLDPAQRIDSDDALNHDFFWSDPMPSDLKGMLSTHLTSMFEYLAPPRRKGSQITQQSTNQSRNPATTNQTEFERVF

For `CCOc1cc(N2CCC(O)CC2)ccc1Nc1ncc2c(n1)N(C)c1ccccc1C(=O)N2C`, in assay [1], the result was Active. Moreover, the inhibition at 50 µM in assay [2] worked out at 10%. Also, in [3], the inhibition at 10 µM is -11.8%. Further, the inhibition in assay [4] is 4.3%; in assay [5], 7%; in [6], -4.1%; in assay [7], 4.5%; in [8] it was -4%; in assay [9], -2.7%.

The term inhibition denotes the relative decrease from the control value, in per cent.
